Source: ChEMBL document CHEMBL1131607, “Synthesis of 7-arylmorphinans. Probing the "address" requirements for selectivity at opioid delta receptors” (J Med Chem, 1998)

Experiments:
[1] = target: Delta-type opioid receptor (Mus musculus) (UniProt P32300); experiment: Inhibition of [D-Ala2,D-Leu5]-enkephalin (DADLE) activity in the electrically stimulated mouse vas deferens
How it was run: (§1)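 Antagonism in electrically stimulated smooth muscle, hydrochloride salts. Test ligand 100 nM preincubated for 15 min before the standard agonist: DADLE (δ) in mouse vas deferens, morphine (μ) and ethylketazocine (κ) in guinea pig ileal longitudinal muscle. IC50 ratio = agonist IC50 with test compound / control agonist IC50. Ke (nM) = [antagonist]/(IC50 ratio − 1).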

[2] = target: Mu-type opioid receptor (Cavia porcellus) (UniProt P97266); experiment: Compound was tested for opioid antagonist activity in the electrically stimulated GPI preparation, against morphine (Opioid receptor mu 1); type: functional; how it was run: as §1
[3] = target: Kappa-type opioid receptor (Cavia porcellus) (UniProt P41144); experiment: Antagonist activity against electrically stimulated guinea pig ileum Opioid receptor kappa 1; type: functional, tissue-based; how it was run: as §1
[4] = species: Cavia porcellus; experiment: (§2) Compound was tested for opioid agonist activity in the electrically stimulated guinea pig ileal longitudinal muscle(GPI); type: functional, Muscle tissue
How it was run: (§3)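 Electrically stimulated guinea pig ileal longitudinal muscle or mouse vas deferens, hydrochloride salts. Weak agonists tested at a single 1 μM concentration, reported as percent of maximal response (±SE). Full agonists run at four to six concentrations to give a concentration-response curve compared with a standard agonist in the same tissue. IC50 = agonist concentration giving half-maximal response; a negative value means enhanced twitch amplitude.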

[5] = species: Mus musculus; experiment: (§4) Compound was tested for opioid agonist activity in the electrically stimulated mouse vas deferens(MVD); type: functional; how it was run: as §3
[6] = species: Cavia porcellus; experiment: as §2; type: functional, organism-based; details: Muscle tissue; how it was run: as §3
[7] = species: Mus musculus; experiment: as §4; type: functional, organism-based; how it was run: as §3

Mu-type opioid receptor (Cavia porcellus), sequence (P97266 whole entry): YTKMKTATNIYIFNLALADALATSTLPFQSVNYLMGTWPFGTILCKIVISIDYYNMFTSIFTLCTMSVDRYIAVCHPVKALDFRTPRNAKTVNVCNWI
Kappa-type opioid receptor (Cavia porcellus), sequence (P41144 whole entry): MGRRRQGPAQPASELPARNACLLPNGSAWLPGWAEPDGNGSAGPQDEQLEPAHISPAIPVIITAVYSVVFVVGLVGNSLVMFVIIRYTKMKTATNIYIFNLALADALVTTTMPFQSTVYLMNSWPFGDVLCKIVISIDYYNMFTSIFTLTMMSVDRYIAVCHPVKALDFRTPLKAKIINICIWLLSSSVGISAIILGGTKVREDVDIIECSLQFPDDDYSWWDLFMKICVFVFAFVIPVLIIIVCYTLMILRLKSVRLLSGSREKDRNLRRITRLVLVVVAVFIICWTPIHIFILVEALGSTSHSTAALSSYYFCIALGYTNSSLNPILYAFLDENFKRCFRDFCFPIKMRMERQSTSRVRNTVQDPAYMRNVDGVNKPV
Delta-type opioid receptor (Mus musculus), sequence (P32300 whole entry): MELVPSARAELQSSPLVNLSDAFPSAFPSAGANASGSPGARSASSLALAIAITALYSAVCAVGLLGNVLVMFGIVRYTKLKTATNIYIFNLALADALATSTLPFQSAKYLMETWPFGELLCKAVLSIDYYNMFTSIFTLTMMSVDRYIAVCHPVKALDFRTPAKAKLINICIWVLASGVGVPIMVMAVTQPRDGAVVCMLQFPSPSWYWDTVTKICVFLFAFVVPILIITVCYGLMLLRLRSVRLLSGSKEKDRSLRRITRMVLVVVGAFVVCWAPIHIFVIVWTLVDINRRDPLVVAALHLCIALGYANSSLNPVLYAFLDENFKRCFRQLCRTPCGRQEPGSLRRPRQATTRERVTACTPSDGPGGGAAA

Structure (SMILES)	IC50 ratio [1]	IC50 ratio [2]	IC50 ratio [3]	Max response [4]	Max response [5]	Ke [4]	Ke [5]	IC50 [6]	IC50 [7]
CC(=O)O[C@H]1[C@@H](c2ccccc2)CC2[C@H]3Cc4ccc(O)c5c4[C@@]2(CCN3C)[C@H]1O5 (some centres not stated)	1.02	0.9	1.08	24%	34.3%	–	–	–	–
Oc1ccc2c3c1O[C@H]1c4[nH]c5ccccc5c4C[C@@]4(O)[C@@H](C2)N(CC2CC2)CC[C@]314 [NALTRINDOLE]	–	–	–	–	–	29 nM	0.13 nM	–	–
Oc1ccc2c3c1O[C@H]1[C@@H](O)[C@@H](c4ccccc4)CC4[C@@H](C2)N(C2CC2)CC[C@@]341 (some centres not stated)	3.03	–	–	–	–	–	–	–	–
CC(=O)O[C@H]1[C@@H](c2ccccc2)CC2[C@H]3Cc4ccc(O)c5c4[C@@]2(CCN3C2CC2)[C@H]1O5 (some centres not stated)	6.38	–	–	–	21.1%	–	–	118 nM	–
CN1CC[C@]23c4c5ccc(O)c4O[C@H]2[C@@H](O)[C@@H](c2cccc([N+](=O)[O-])c2)CC3[C@H]1C5 (some centres not stated)	0.99	0.34	1.05	49.3%	56.1%	–	–	–	–
CN1CC[C@]23c4c5ccc(O)c4O[C@H]2[C@@H](O)[C@@H](c2ccccc2)CC3[C@H]1C5 (some centres not stated)	–	1.85	1.9	23.2%	–	–	–	–	178 nM
CN1CC[C@]23c4c5ccc(O)c4O[C@H]2[C@@H](O)[C@@H](c2ccc(Br)cc2)CC3[C@H]1C5 (some centres not stated)	1.17	1.2	1.76	10%	15.2%	–	–	–	–
CN1CC[C@]23c4c5ccc(O)c4O[C@H]2C(=O)[C@@H](c2ccccc2)C[C@H]3[C@H]1C5	0.97	1.05	0.75	53.9%	29.2%	–	–	–	–
CN1CC[C@]23c4c5ccc(O)c4O[C@H]2C(=O)C(c2ccccc2)(c2ccccc2)CC3[C@H]1C5 (some centres not stated)	2.34	1.69	1.01	9.7%	5.4%	–	–	–	–
O=C1[C@@H](c2ccccc2)C[C@H]2[C@H]3Cc4ccc(O)c5c4[C@@]2(CCN3C2CC2)[C@H]1O5	17.6	–	–	–	–	–	–	–	–
O=[N+]([O-])c1cccc([C@H]2CC3[C@H]4Cc5ccc(O)c6c5[C@@]3(CCN4C3CC3)[C@@H](O6)[C@H]2O)c1 (some centres not stated)	4.17	–	–	–	–	–	–	–	–
